Reference: PubChem BioAssay AID602316 (Southern Research Specialized Biocontainment Screening …, 2012)
Activity calls are given as the source filed them.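 The calls were made as follows: active = inhibition of at least 30% at any tested concentration; inactive = the rest.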

target: M18 aspartyl aminopeptidase (Plasmodium falciparum 3D7); experiment: malaria aspartyl aminopeptidase M18 inhibitors – biochemical, QFRET, H-Glu-NHMec substrate, set 3, selectivity assay for PfM17LAP inhibitor project, dose response (AID 602316); details: recombinant PfM18AAP, H-Glu-NHMec fluorogenic cleavage
In short: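 Material: purified recombinant P. falciparum M18 aspartyl aminopeptidase (PFM18AAP); reagent: H-Glu-NHMec substrate, 0.1 mM; doses: 10-point twofold series, 100 to 0.2 µM, 2% DMSO; incubation: 90 min reaction, room temperature; technique: NHMec fluorescence at 370/460 nm; read-out: % inhibition and fitted IC50; benchmarks: no-enzyme background wells; repeats: each dose tested in triplicate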

IC50 [µM] | SMILES
21.7 | CCCCOc1ccc(C(C)C(=O)NO)cc1 (stereo not drawn)
26.1 | CCCOc1ccc(CC(=O)NO)cc1
27.7 | CCC(C)Oc1ccc(CC(=O)NO)cc1 (stereo not drawn)
29.1 | CCCCOc1cccc(CC(=O)NO)c1

same assay, conditions: recombinant PfM18AAP, H-Glu-NHMec fluorogenic cleavage; at 100 µM (top of the series)

inhibition | SMILES
inactive | CCCCOc1ccc(CN(O)C(=O)c2ccccc2)cc1
inactive | CCCCOc1ccc(C(C)(C)C(=O)NO)cc1
inactive | CCCCOc1ccc(C(C)C(=O)O)cc1 (stereo not drawn)
inactive | CCCCOc1ccc(CN(O)C(C)=O)cc1
inactive | CN(C)CCOc1ccc(CC(=O)O)cc1
inactive | CCCCOc1ccc(C(C)C(=O)OC)cc1 (stereo not drawn)
inactive | CCCCOc1cccc(CC(=O)OC)c1
inactive | CCCOc1ccc(CC(=O)O)cc1
inactive | CCCCOc1ccc(C(C)(C)C(=O)O)cc1
